Biological target: T1, Prostaglandin G/H synthase 1 (Ovis aries) (UniProt P05979)
T1 sequence (whole entry): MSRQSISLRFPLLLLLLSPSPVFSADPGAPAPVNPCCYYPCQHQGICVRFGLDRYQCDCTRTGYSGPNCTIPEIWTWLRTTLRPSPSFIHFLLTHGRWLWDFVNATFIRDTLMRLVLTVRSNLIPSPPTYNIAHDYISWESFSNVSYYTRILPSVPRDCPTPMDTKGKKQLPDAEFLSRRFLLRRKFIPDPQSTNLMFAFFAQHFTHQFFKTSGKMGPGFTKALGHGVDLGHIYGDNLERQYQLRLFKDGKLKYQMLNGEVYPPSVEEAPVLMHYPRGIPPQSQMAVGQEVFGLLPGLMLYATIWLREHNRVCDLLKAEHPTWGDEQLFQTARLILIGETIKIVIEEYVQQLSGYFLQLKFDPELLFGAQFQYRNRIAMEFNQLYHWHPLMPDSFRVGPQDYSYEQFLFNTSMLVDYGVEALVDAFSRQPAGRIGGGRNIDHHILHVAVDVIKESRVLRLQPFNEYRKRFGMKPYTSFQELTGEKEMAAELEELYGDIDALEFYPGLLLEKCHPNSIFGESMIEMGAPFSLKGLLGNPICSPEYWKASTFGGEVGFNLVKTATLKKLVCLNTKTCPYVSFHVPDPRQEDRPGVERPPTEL
Test: Inhibition of sheep COX1 assessed as PGE2 level at 50 uM by ELISA
Procedure, shortened: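 Ovine COX-1 preincubated 10 min at 37 °C in 100 mM Tris-HCl pH 8.0 with 1 µM heme. Compounds in DMSO, diluted in 100 mM potassium phosphate pH 7.4. Arachidonic acid added to 100 uM final; stopped after 2 min with 1 M HCl. PGE2 measured by competitive ELISA with AChE tracer and Ellman's reagent at 412 nm against a PGE2 standard curve. Expressed as % of solvent control; duplicate, two independent experiments.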

| Compound | inhibition [%] |
| --- | --- |
| COc1ccc2c(c1)c(CC(=O)O)c(C)n2C(=O)c1ccc(Cl)cc1 | 78 |
| Cc1noc2c(Cc3ccccc3)nn(CC(=O)N/N=C\c3ccccc3Br)c(=O)c12 | 52.8 |
| Cc1noc2c(Cc3ccccc3)nn(CC(=O)N/N=C\c3ccc(Cl)cc3)c(=O)c12 | 39.6 |
| Cc1noc2c(Cc3ccccc3)nn(CC(=O)N/N=C\c3cccc(C(F)(F)F)c3)c(=O)c12 | 47.1 |
| Cc1noc2c(Cc3ccccc3)nn(CC(=O)N/N=C\c3cccc(F)c3)c(=O)c12 | 83 |
| Cc1noc2c(Cc3ccccc3)nn(CC(=O)N/N=C\c3cccc(Br)c3)c(=O)c12 | 42.9 |
| Cc1ccccc1/C=N\NC(=O)Cn1nc(Cc2ccccc2)c2onc(C)c2c1=O | 46.9 |
| COc1ccc(/C=N\NC(=O)Cn2nc(Cc3ccccc3)c3onc(C)c3c2=O)cc1 | 46.3 |
| Cc1noc2c(Cc3ccccc3)nn(CC(=O)N/N=C\c3ccccc3C(F)(F)F)c(=O)c12 | 51 |
| Cc1ccc(/C=N\NC(=O)Cn2nc(Cc3ccccc3)c3onc(C)c3c2=O)cc1 | 62.1 |
| Cc1noc2c(Cc3ccccc3)nn(CC(=O)N/N=C\c3ccc([N+](=O)[O-])cc3)c(=O)c12 | 40.7 |
| Cc1noc2c(Cc3ccccc3)nn(CC(=O)N/N=C\c3ccccc3[N+](=O)[O-])c(=O)c12 | 59 |
| Cc1noc2c(Cc3ccccc3)nn(CC(=O)N/N=C\c3cccc(Cl)c3)c(=O)c12 | 36.3 |
| Cc1noc2c(Cc3ccccc3)nn(CC(=O)N/N=C\c3ccccc3Cl)c(=O)c12 | 52.8 |
| COc1ccccc1/C=N\NC(=O)Cn1nc(Cc2ccccc2)c2onc(C)c2c1=O | 65 |
| Cc1noc2c(Cc3ccccc3)nn(CC(=O)N/N=C\c3ccc(F)cc3)c(=O)c12 | 54 |
| Cc1noc2c(Cc3ccccc3)nn(CC(=O)N/N=C\c3ccc(Br)cc3)c(=O)c12 | 50.6 |
| Cc1noc2c(Cc3ccccc3)nn(CC(=O)N/N=C\c3ccccc3F)c(=O)c12 | 41.8 |
| Cc1noc2c(Cc3ccccc3)nn(CC(=O)N/N=C\c3cccc([N+](=O)[O-])c3)c(=O)c12 | 39.6 |
| Cc1noc2c(Cc3ccccc3)nn(CC(=O)N/N=C\c3ccc(C(F)(F)F)cc3)c(=O)c12 | 64 |
| Cc1noc2c(Cc3ccccc3)nn(CC(=O)N/N=C\c3ccccc3)c(=O)c12 | 50.6 |
| COc1cccc(/C=N\NC(=O)Cn2nc(Cc3ccccc3)c3onc(C)c3c2=O)c1 | 55.2 |
| Cc1cccc(/C=N\NC(=O)Cn2nc(Cc3ccccc3)c3onc(C)c3c2=O)c1 | 61 |
